Screening data as filed in PubChem.
VIM-2 inhibitor: blocks Pseudomonas aeruginosa VIM-2 metallo-beta-lactamase; purified VIM-2, nitrocefin hydrolysis, epi-absorbance fluorescence; inhibition, % at 5.6 µM; 0.89% of 290,000 active; AID 1527;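 active means inhibition above the mean of all tested compounds plus 3 SD, cutoff set per screening run, cut at about 7.5% in these data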;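 further: red hydrolysis product quenches plate fluorescence so inhibitors raise well fluorescence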
Runt-CBFb FRET: inhibitors of human RUNX1 Runt domain binding to CBFb; 0.46% of 220,000 active; inhibition, % at 20 µM; Cerulean-Runt/Venus-CBFb FRET ratio 530/480, 1 h;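 active means inhibition over about 50% at 20 µM in the single-dose screen, limit read from the data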
Target sequence (Q01196 whole entry, looked up, the tested form may be a part): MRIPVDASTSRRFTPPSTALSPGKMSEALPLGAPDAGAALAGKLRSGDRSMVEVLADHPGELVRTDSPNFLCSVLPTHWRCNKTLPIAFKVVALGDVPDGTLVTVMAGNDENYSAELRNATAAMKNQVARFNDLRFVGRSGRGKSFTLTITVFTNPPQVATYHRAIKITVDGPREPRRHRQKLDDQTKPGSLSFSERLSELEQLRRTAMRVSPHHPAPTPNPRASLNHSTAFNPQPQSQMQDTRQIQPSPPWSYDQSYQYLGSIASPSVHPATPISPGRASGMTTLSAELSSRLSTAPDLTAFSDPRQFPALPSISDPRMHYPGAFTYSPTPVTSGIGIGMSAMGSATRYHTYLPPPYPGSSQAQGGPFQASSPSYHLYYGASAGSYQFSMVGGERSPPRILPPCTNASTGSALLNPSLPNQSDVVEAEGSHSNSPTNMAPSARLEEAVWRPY
Target sequence (Q13951 whole entry, looked up, the tested form may be a part): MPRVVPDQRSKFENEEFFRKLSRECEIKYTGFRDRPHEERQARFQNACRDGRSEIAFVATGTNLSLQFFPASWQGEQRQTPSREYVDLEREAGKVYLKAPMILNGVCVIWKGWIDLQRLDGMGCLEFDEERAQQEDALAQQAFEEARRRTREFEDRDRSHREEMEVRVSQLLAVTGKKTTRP
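Assay system: Cerulean-Runt domain fusion protein, energy donor; Signal: fluorescence energy transfer, 422 nm excitation, 530/480 nm emission; Timing: 1 h compound exposure, room temperature; Control set: unlabeled CBFb; Medium: Tris buffer pH 7.5 with salts and BSA; Compound: single test concentration of 20 µM, 1% DMSO final; Probe or stimulus: Venus-CBFb 100 nM.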
IMP-1 inhibitor: inhibitors of Pseudomonas aeruginosa IMP-1 metallo-beta-lactamase; purified IMP-1, nitrocefin hydrolysis, epi-absorbance fluorescence; inhibition, % at 5.6 µM; 0.45% of 290,000 active;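 active means inhibition above the mean plus 3 SD of all compounds in the same screening run, cut at about 4.5% in these data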
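Assay system: purified recombinant IMP-1 beta-lactamase. Input: IMP-1 0.2 nM before substrate addition. Buffer or medium: Zinc- and detergent-supplemented HEPES buffer, pH 7.1. Schedule: 25 °C, 15 min preincubation, 25 min reaction. Signal: Epi-absorbance fluorescence, 480 nm excitation, 530 nm emission. Evaluation: percent inhibition from optical density relative to buffer-blank wells.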
Runt-SMMHC FRET: blocks binding of human RUNX1 Runt domain to CBFb-SMMHC; 0.74% of 220,000 active; Q01196+Q13951; Cerulean-Runt/Venus-CBFb-SMMHC FRET ratio 530/480, 1 h; inhibition, % at 20 µM;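 active means mean inhibition across duplicate retests at 20 µM reaching about 50%, limit read from the data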;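 further: inhibitors lower the FRET ratio by blocking Runt binding to CBFb-SMMHC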
RanGTP-Impb inh: inhibitors of RanGTP-importin-beta interaction, primary screen, biochemical, FRET, CFP-Ran, YFP-importin-beta, homogeneous. cell-free CFP-Ran/YFP-importin-beta FRET ratio. inhibition, % (concentration not given with the values). 1.1% of 300,000 active;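 active means more than half of the replicate wells show a fall in the fluorescence ratio signal beyond about 16%, limit read from the data, passing the limit was not always enough; inconclusive means exactly half of the replicate wells pass the set limit; inactive means fewer than half of replicates pass the limit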
Hits are given with their value; – = inactive; ? = inconclusive; · = not tested or not shown. Sampled rows, rich in hits. Any-hit rate of the full collection: about 2.6%.

SMILES	VIM-2 inhibitor	Runt-CBFb FRET	IMP-1 inhibitor	Runt-SMMHC FRET	RanGTP-Impb inh
O=C(N/N=C/c1ccccc1F)c1cc2c(ccc3ccccc32)o1	–	·	5.0	·	–
CC1=CC(C)(C)N(C(=O)CNC2CCCC2)c2cc(C)ccc21	–	–	33.6	–	–
C/C=C/C=C/[C@H]1Cc2cc(O)cc(O)c2O1	·	–	·	–	22
COc1ccc(NC2=CC(=O)CC(c3ccc(C)cc3)C2)c(OC)c1 (stereo not given)	–	·	–	·	–
CCCN1CCc2c(sc(NC(=O)c3ccc(S(=O)(=O)N(C)c4ccccc4)cc3)c2C(N)=O)C1	–	·	–	·	?
COCC(C)OC(=O)C(C#N)c1nc2ccccc2nc1N1CCN(Cc2ccccc2)CC1 (stereo not given)	–	–	–	72	–
C/C(=N\O)C(C)(C)Nc1ccc(Br)cc1	–	–	–	–	–
Cc1ccc(C(=O)Nc2ccc(C(=O)N3CCCCC3)cc2)cc1	–	–	–	–	?
CC(C)(C)c1ccc(C(=O)Nc2cccc3c(=O)[nH][nH]c(=O)c23)cc1	–	–	5.9	–	39
O=C(Nc1ccc(Cl)cc1)N(Cc1nnc2n1CCCCC2)c1ccccc1	–	–	5.4	–	–
CC(C)C[C@@]12C(=O)N(c3cccc(F)c3)C(=O)N1[C@H](c1ccc(F)cc1)[C@@H]1C(=O)N(C3CCCCC3)C(=O)[C@@H]12	·	·	·	·	–
CCOC(=O)c1sc(-c2ccc(Cl)cc2Cl)nc1O	–	–	–	84	–
CCN(CC(=O)Nc1ccc(NC(C)=O)cc1)C(=O)c1cccc(S(=O)(=O)N2CCCC2)c1	·	·	·	·	–
CC(=O)Oc1c(-c2ccco2)oc2ccccc2c1=O	–	–	–	92	–
CCOC(=O)c1cc(C#N)c(SCC(=O)c2cc(C#N)c(SC)nc2C)[nH]c1=O	–	–	–	–	60
CC(=O)C(Cc1ccccc1)NC(=O)CN(C)Cc1ccccc1Cl (stereo not given)	–	·	–	·	–
CCc1nc(NCCN2CCOCC2)c(C#N)c2c1CCCC2	–	–	–	–	–
N#C/C(=C\c1c(Oc2ccccc2F)nc2ccccn2c1=O)C(=O)NC1CCS(=O)(=O)C1 (stereo not given)	–	·	–	·	128
C=CCn1c2ccccc2c(=O)c2cc(C#Cc3ccsc3)ccc21	–	·	–	·	23.6
NC(=NCCc1ccccc1)NC(=O)c1cc(Cl)ccc1O	·	·	·	·	–
COc1ccc(-c2cc(C(=O)Nc3cc(C)ccc3O)no2)cc1	–	·	–	·	–
Cc1cccn2c(=O)c3cc(C#N)c(=NC(=O)c4cccs4)n(CC(C)C)c3nc12	–	–	–	88	151
Oc1c(Cl)cc(Cl)cc1C=Nc1ccc(N2CCOCC2)cc1	–	·	–	·	–
CCN1C(=O)/C(=C/N2CCc3ccccc32)SC1=S	–	–	–	–	27.8
COc1ccc(/C=N/NC(=O)c2cc(C)oc2C)cc1OC	–	–	–	–	–
SMILES	VIM-2 inhibitor	Runt-CBFb FRET	IMP-1 inhibitor	Runt-SMMHC FRET	RanGTP-Impb inh
CCN(CC(=O)Nc1ccccc1C(F)(F)F)C(=O)CCS(=O)(=O)c1ccc(C)cc1	·	·	·	·	–
COc1ccc(CNC(=O)CCSCc2ccccc2Cl)c(OC)c1	–	–	–	–	–
O=C(Nc1ccc(C(F)(F)F)cc1)C1CCN(S(=O)(=O)c2ccc(N3CCCC3=O)cc2)CC1	–	·	–	·	–
COC(=O)c1c(NC(=O)c2ccco2)sc2c1CCC2	–	–	–	–	–
CCc1nc(CN(C)C(=O)C2CCC(=O)N(CCc3cccc(F)c3)C2)no1 (stereo not given)	–	·	–	·	–
COc1ccccc1CNC(=O)c1c(N)n(CCCN2CCOCC2)c2nc3ccccc3nc12	–	–	–	–	125.5
COC(=O)c1cc(OC)c(OC)cc1NC(=O)c1ccc(C)o1	9.2	–	–	–	–
O=C(COc1ccc(Br)cc1)N(Cc1cccs1)C1CCS(=O)(=O)C1 (stereo not given)	–	·	–	·	18.1
CCCCn1c(N)c(N(CC(C)C)C(=O)CSc2ccccc2C)c(=O)[nH]c1=O	·	·	·	·	–
Cc1ccc(-c2nc(NCCCO)c3ccccc3n2)cc1	–	·	–	·	–
O=C(NCc1nc2ccccc2[nH]1)C1=C[C@@H](c2ccc3c(c2)OCO3)C[C@@H](OCc2ccc(CO)cc2)O1	·	–	·	–	–
O=C(CSc1ccccc1)Nc1ccccc1C(=O)O	–	–	–	–	–
CCC(=O)c1ccccc1OCCCCn1cncn1	–	·	8.4	·	–
NC(=O)NS(=O)(=O)Oc1ccccc1	–	·	–	·	–
CCCN(C(=O)c1cn(-c2ccccc2)nc1-c1ccc(OC)cc1)C1CCS(=O)(=O)C1 (stereo not given)	·	·	·	·	–
CC1(C)CC(=O)C2=C(C1)N(CCN1CCOCC1)C1=C(C(=O)CC(C)(C)C1)C2c1cccc(Cl)c1	–	·	–	–	111
Cc1ccc(C(=O)O)cc1NC(=O)c1ccc2c(c1)C(=O)N(c1ccc([N+](=O)[O-])cc1)C2=O	–	·	–	·	–
CCOC(=O)c1c(/N=C/N(C)C)sc(/C=N/Nc2ccccc2)c1-c1ccccc1Cl	–	–	–	–	–
Cc1ccc(-c2nc(-c3nccc4ccccc34)oc2-c2ccccc2)cc1	–	–	–	72	–
CCN(C(=O)C(C)OC(=O)C1C(C(=O)OC)=C(C)NC(C)=C1C(=O)OC)c1ccccc1 (stereo not given)	–	–	–	–	–
CN(CC(=O)Nc1ccc(F)cc1)C(=O)COC(=O)c1ccccc1	·	·	·	·	–
Cc1cccn2c(=O)nc(SCC(=O)c3ccccc3)nc12	·	·	·	·	–
CCn1c(CSc2nc3ccccc3[nH]2)nc2cc(C(=O)O)ccc21	–	–	–	–	–
O=C(O)CC(C(=O)O)N1C(=O)/C(=C/c2ccc(-c3nc4ccccc4s3)o2)SC1=S (stereo not given)	–	–	5.6	–	–
CCOC(=O)c1c(NS(=O)(=O)c2cccc(OC)c2)sc2c1CCC2	–	–	–	69	–
SMILES	VIM-2 inhibitor	Runt-CBFb FRET	IMP-1 inhibitor	Runt-SMMHC FRET	RanGTP-Impb inh
CCn1c(O)c(C=Nc2ccccc2)sc1=O	–	–	–	–	–
CCN(CC)C(=O)COc1c(-c2ccco2)oc2ccccc2c1=O	–	·	–	·	–
O=C(Nc1ccc(-c2cn3ccccc3n2)cc1)c1cccs1	–	–	6.4	–	–
Cc1ccc(CCNC(=O)C2CCN(S(=O)(=O)c3cccc4nsnc34)CC2)cc1	–	–	4.9	–	–
COc1ccc(S(=O)(=O)N2CCOCC2)cc1NC(=O)Cc1coc2cc(C)c(C)cc12	–	·	71	·	–
O=c1c(C(c2ccccc2)c2c(O)sc3ccccc3c2=O)c(O)sc2ccccc12	–	–	–	–	19.2
CC1CCc2c(c3ccccc3n2C(=O)CCl)C1 (stereo not given)	–	·	–	·	–
O=C(CCC(=O)N1CCOCC1)NCCc1ccc(Cl)cc1Cl	–	·	–	·	–
N=c1c(C(=O)NCC2CCCO2)cc2c(=O)n3ccccc3nc2n1C1CCCC1 (stereo not given)	–	·	–	·	185.9
O=C(Nc1ccc(N2CCOCC2)cc1)c1ccc2nc(-c3ccco3)c(-c3ccco3)nc2c1	–	–	–	–	?
